Consider ten molecules from ChEMBL document CHEMBL2396611, “Synthesis and mechanism of hypoglycemic activity of benzothiazole derivatives” (J Med Chem, 2013).

Series [1] concerns L6. Nature of the series: Activation of AMPKalpha in rat L6 cells assessed as phosphorylation at Thr172 at 100 uM up to 5 hrs by Western blot analysis. The format is cell-based. The procedure, abridged: (§1)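 L6 myotubes exposed for the indicated times to test compound (100 μM in the first series; 50–150 μM in the second) or 4 mM AICAR. Whole-cell lysates immunoblotted for pThr172-AMPKα, AMPKα and α-tubulin; band densities from three independent experiments vs respective controls.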
On the technique in general: A western blot detects proteins with antibodies after separation by electrophoresis.

For series [2], the target named is 5'-AMP-activated protein kinase catalytic subunit alpha-2 (Rattus norvegicus) (UniProt Q09137). Nature of the series: (§2) Activation of AMPK in rat L6 cells assessed as increase of [3H]dGlc uptake after 5 hrs. It is filed as cell-based. The procedure, abridged: (§3)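 Fully differentiated L6 myotubes preincubated 24 h in αMEM with 2% FCS and 23.0 mmol/L D-glucose, then 4 h serum-free with 0.5% BSA. Compound or DMSO vehicle given for the indicated times or concentrations. Uptake read after 5 min at room temperature in PBS pH 7.4 with 0.1 mmol/L dGlc and 1.3 μCi/mL [3H]dGlc, by scintillation of SDS lysates. Zero-time basal rate set as 100%; n=6.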

The target is the same in series [3]. Nature of the series: Activation of AMPK in rat L6 cells assessed as increase of [3H]dGlc uptake at 10 to 200 uM. As to conditions: TDE = time-dependent effect. The format is cell-based. A digest of the protocol:
as §3

Series [4] has the same target. The series can be described thus: Activation of AMPK in rat L6 cells assessed as phosphorylation at Thr172 at > 0.5 mmol/L after 5 hrs by Western blot analysis. The format is cell-based.
For series [5] the target is unchanged. Nature of the series: Activation of AMPK in rat L6 cells assessed as increase of [3H]dGlc uptake at > 0.5 mmol/L after 5 hrs. It is filed as cell-based.
Series [6] in a line: Lipophilicity, log P of the compound. As to conditions: octanol/water. The format is physicochemical.
For series [7], the target named is 5'-AMP-activated protein kinase catalytic subunit alpha-2 (Rattus norvegicus) (UniProt Q09137). Nature of the series: Activation of AMPK in rat L6 cells assessed as increase of [3H]dGlc uptake at 100 uM after 5 hrs in absence of insulin. It is filed as cell-based. A digest of the protocol:
as §3

Series [8] deals with L6. Nature of the series: Activation of AMPKalpha in rat L6 cells assessed as phosphorylation at Thr172 at 100 uM after 24 hrs by Western blot analysis. It is filed as cell-based. The procedure, abridged: as §1
Series [9] has as its target 5'-AMP-activated protein kinase catalytic subunit alpha-2 (Rattus norvegicus) (UniProt Q09137). The series can be described thus: Activation of AMPK in rat L6 cells assessed as increase of [3H]dGlc uptake at 100 uM after 24 hrs. It is filed as cell-based. A digest of the protocol: as §3
In series [10] the target is 5'-AMP-activated protein kinase catalytic subunit alpha-2 (Rattus norvegicus, UniProt Q09137). Described as §2. It is filed as cell-based. The procedure, abridged:
as §3

The target in series [11] is 5'-AMP-activated protein kinase catalytic subunit alpha-2 (Homo sapiens) (UniProt P54646). The series can be described thus: Activation of human recombinant AMPK at 20 uM after 30 mins relative to control. The procedure, abridged: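 Recombinant human full-length AMPK assayed with a commercial luminescent kit. Compound at 20 μM or DMSO vehicle (1% v/v) added to the reaction mix for 30 min at ambient temperature. Activity read by luminometer against a calibration curve; basal activity with DMSO set as 100%.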

For series [12], the target named is 5'-AMP-activated protein kinase catalytic subunit alpha-2 (Rattus norvegicus) (UniProt Q09137). Nature of the series: Activation of AMPK in rat L6 cells assessed as increase of [3H]dGlc uptake at 5 uM after 5 hrs relative to control. The format is cell-based. A digest of the protocol:
as §3

Series [13] relates to L6. Nature of the series: Activation of AMPKalpha in rat L6 cells assessed as phosphorylation at Thr172 at 150 uM after 40 mins to 5 hrs by Western blot analysis. The format is cell-based. A digest of the protocol: as §1
The target of series [14] is 5'-AMP-activated protein kinase catalytic subunit alpha-2 (Rattus norvegicus) (UniProt Q09137). The series can be described thus: Activation of AMPK in rat L6 cells assessed as increase of [3H]dGlc uptake at 150 uM after 5 hrs relative to control. The format is cell-based. The procedure, abridged: as §3
Series [15] relates to L6. Nature of the series: Activation of AMPKalpha in rat L6 cells assessed as phosphorylation at Thr172 at 100 uM after 40 mins by Western blot analysis. The format is cell-based. A digest of the protocol:
as §1

Series [16] deals with L6. The series can be described thus: Effect on ATP/AMP ratio in rat L6 cells at >100 uM. The format is ADME, cell-based.
Series [17] deals with 5'-AMP-activated protein kinase catalytic subunit alpha-2 (Rattus norvegicus) (UniProt Q09137). The series can be described thus: Activation of AMPK in rat L6 cells assessed as increase of [3H]dGlc uptake at 100 uM after 10 to 40 hrs. The format is cell-based. A digest of the protocol:
as §3

Series [18] shares this target. Nature of the series: Activation of AMPK in rat L6 cells assessed as increase of [3H]dGlc uptake at 50 uM after 5 hrs relative to control. The format is cell-based. A digest of the protocol: as §3
Series [19] has as its system L6. Nature of the series: Activation of AMPKalpha in rat L6 cells assessed as phosphorylation at Thr172 at 100 uM after 60 mins by Western blot analysis. The format is cell-based. The procedure, abridged: as §1
The subject of series [20] is L6. The series can be described thus: Effect on […] level in rat L6 cells at 3.5 mmol/L after 20 mins in presence of HCGM (reference value: 23 mmol/L). It is filed as ADME, cell-based. As to conditions: l6, 20 min, 3500 µM. A digest of the protocol:
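Fully differentiated L6 myotubes preconditioned in medium with 23.0 mmol/L D-glucose, then exposed 20 min. Cells washed in cold 0.15 M Tris-HCl pH 7.75, extracted with ice-cold 0.5% TCA, diluted in Tris-HCl and spun 12,000 rpm, 30 min, 4 °C. Supernatant ATP measured by colorimetric kit, expressed per mg protein. Mean ± SEM; two-tailed t test against untreated 23.0 mmol/L glucose cells.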

pEC50: −log10 of the molar value. Activity calls are given as the source filed them. The rule behind the calls is not given here.

Chain of 5'-AMP-activated protein kinase catalytic subunit alpha-2 (Rattus norvegicus) (Q09137 whole entry): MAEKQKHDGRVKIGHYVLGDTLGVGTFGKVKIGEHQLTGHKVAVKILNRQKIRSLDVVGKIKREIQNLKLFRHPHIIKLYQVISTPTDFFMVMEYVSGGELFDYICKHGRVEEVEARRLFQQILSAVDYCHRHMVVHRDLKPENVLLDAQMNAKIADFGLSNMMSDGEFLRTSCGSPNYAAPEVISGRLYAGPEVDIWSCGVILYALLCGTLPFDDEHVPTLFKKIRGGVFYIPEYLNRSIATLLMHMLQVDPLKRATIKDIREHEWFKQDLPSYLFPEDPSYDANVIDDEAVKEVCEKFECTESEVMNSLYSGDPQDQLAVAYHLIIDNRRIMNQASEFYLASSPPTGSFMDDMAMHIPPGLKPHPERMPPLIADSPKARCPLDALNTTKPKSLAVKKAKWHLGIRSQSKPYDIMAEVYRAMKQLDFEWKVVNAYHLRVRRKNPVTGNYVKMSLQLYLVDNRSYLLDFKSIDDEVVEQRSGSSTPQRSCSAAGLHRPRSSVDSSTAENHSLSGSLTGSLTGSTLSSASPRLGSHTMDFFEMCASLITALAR
Chain of 5'-AMP-activated protein kinase catalytic subunit alpha-2 (Q09137 whole entry): as above
Chain of 5'-AMP-activated protein kinase catalytic subunit alpha-2 (Homo sapiens) (P54646 whole entry, looked up): as the sequence (Q09137 whole entry) above, with V114M, Q150H, I241V, T348S, M355S, V502F, S505T, N509S, A528V, A549T counted along it

As to `CCCNC(=O)CSc1nc2ccc(OCC)cc2s1`, in the series on L6 [1], the outcome was Active. Further, the Activity result in series [2] is “Dose-dependent effect”; in series [3], “tde”.

With `NC1=NC(=O)/C(=C\C=C\c2ccc([N+](=O)[O-])o2)S1`, the result in series [4] and in series [5] was Active.

The term logP denotes the decadic logarithm of the partition coefficient of the neutral form, usually between octanol and water. A lower logP goes with lower lipophilicity. What is called pEC50 is the negative decadic logarithm of the EC50, by convention in mol/L. The molecule `CCOc1ccc2nc(S)sc2c1` returned a logP in series [6] of 3.17. The outcome (in series [7]; in the series with L6 [8]; in series [9]) was Active. Moreover, the pEC50 in series [10] was 4.12.

In the case of `Cc1cc(-c2ccc(/C=C3/S/C(=N\c4ccc(Cl)c(C(=O)O)c4)NC3=O)o2)c([N+](=O)[O-])cc1C`, the fold change (FC) was determined as 2.04 in series [11] and 1.4 in series [12]. The Activity entry is “Dose-dependent effect” in series [2] and “tde” in series [3].

`CCOc1ccc2nc(SSc3nc4ccc(OCC)cc4s3)sc2c1`: the result with L6 [13] was Active. Moreover, the Activity in [14] is 189%.

For `CCC1SC(N)=NC1=O` (centres undefined), the outcome (in the series with L6 [1]; in series [17]) was inactive. Besides, the result in the series with L6 [15] was Active. Further, the Activity result with L6 [16] was “Toxic”. Further, the pEC50 in [10] is 4.21.

`CCOc1ccc2nc(SCCC(=O)O)sc2c1`: in [18], the fold change (FC) was 1.8. Further, the result with L6 [19] was Active.

On to `Oc1nc2ccc(Br)cc2s1`, for which the outcome (in [7]; in the series with L6 [8]; in [9]) was Active. Also, the pEC50 in series [10] is 4.14.

As for `O=[N+]([O-])c1ccc(O)c([N+](=O)[O-])c1` [2,4-DINITROPHENOL], the Activity in the series on L6 [20] was determined as 0.42 mmol/mg.

As to `Oc1ccc2nc(S)sc2c1`, the logP in series [6] was determined as 1.96.
